The results in this text go back to ChEMBL document CHEMBL3871280, “Bis(N-amidinohydrazones) and N-(amidino)-N'-aryl-bishydrazones: New classes of antibacterial/antifungal agents” (Bioorg Med Chem, 2017).

Active and inactive are the calls of the source. The calls are words filed in the database; no cut-off is given here.

Data set [1] relates to Bacillus subtilis. As to the kind of experiment: Antibacterial activity against Bacillus subtilis 168. It counts as functional. As to conditions: subsp. subtilis str. 168.
The subject of data set [2] is Listeria monocytogenes. As to the kind of experiment: Antibacterial activity against Listeria monocytogenes ATCC 19115. Format: functional.
Data set [3] deals with Acinetobacter baumannii. The data set can be described thus: Antibacterial activity against Acinetobacter baumannii ATCC 19606. Format: functional.
Data set [4] relates to Enterobacter cloacae. As to the kind of experiment: Antibacterial activity against Enterobacter cloacae ATCC 13047. Format: functional. As to conditions: subsp. cloacae ATCC 13047.
Data set [5] concerns Escherichia coli. The data set can be described thus: Antibacterial activity against Escherichia coli MC1061. It counts as functional. The method in brief:
(§1)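 Values were set in μM and converted to μg/mL for presentation. Amikacin, ampicillin and ofloxacin served as positive controls.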

The subject of data set [6] is Klebsiella pneumoniae. The data set can be described thus: Antibacterial activity against Klebsiella pneumoniae ATCC 27736. Format: functional.
Data set [7] has as its system Pseudomonas aeruginosa. As to the kind of experiment: Antibacterial activity against Pseudomonas aeruginosa ATCC 27853. Format: functional.
Data set [8] in a line: Antibacterial activity against Salmonella enterica ATCC 14028. Format: functional.
The subject of data set [9] is Mycolicibacterium smegmatis. The data set can be described thus: Antimycobacterial activity against Mycobacterium smegmatis MC2 155. It counts as functional. To be noted: str. MC2 155. The method, boiled down:
as §1

Data set [10] deals with Candida albicans. As to the kind of experiment: Antifungal activity against Candida albicans ATCC 1003. It counts as functional.
Data set [11] in a line: Antifungal activity against fluconazole/itraconazole/voriconazole-resistant Candida albicans ATCC 1237. Format: functional.
Data set [12] can be described thus: Antifungal activity against fluconazole/itraconazole/voriconazole-susceptible Candida albicans ATCC 2310. It counts as functional.
Data set [13] is described as follows: Antifungal activity against fluconazole/itraconazole/voriconazole-susceptible Candida albicans ATCC 2876. It counts as functional.
Data set [14] can be described thus: Antifungal activity against fluconazole/itraconazole/voriconazole-resistant Candida albicans ATCC 10231. It counts as functional.
A short description of data set [15]: Antifungal activity against fluconazole/itraconazole/voriconazole-resistant Candida albicans ATCC 64124. It counts as functional.
The nature of data set [16]: Antifungal activity against fluconazole/itraconazole/voriconazole-resistant Candida albicans ATCC 90819. Format: functional.
For data set [17], the system named is Listeria monocytogenes. The data set can be described thus: Antibacterial activity against Listeria monocytogenes ATCC 19115 at 0.5 times MIC after […] serial passages. It counts as functional. The method, boiled down:
(§2)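 Multi-step resistance selection with serial sub-culture of bacteria at sub-inhibitory compound concentrations for 15 passages. MIC was redetermined after each passage to follow any increase over the starting value. Amikacin was run in parallel as reference.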

Data set [18] concerns Enterococcus. The data set can be described thus: Antibacterial activity against vancomycin-resistant Enterococcus at 0.5 times MIC after […] serial passages. It counts as functional. The method, boiled down: as §2
Data set [19] deals with Candida albicans. The data set can be described thus: Induction of intracellular ROS production in Candida albicans ATCC 10231 at 1 to 2 times MIC after 1 hr by DCFH-DA probe based fluorescence microscopic analysis. Format: functional, cell-based. The method, boiled down:
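C. albicans ATCC 10231 was exposed for 1 h at 35 °C, with untreated cells as negative control and 1 mM H2O2 as positive control. Cells were then stained with DCFH-DA (20 μg/mL), and intracellular ROS was read by fluorescence microscopy.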

Data set [20] in a line: Cytotoxicity against human A549 cells assessed as reduction in cell survival. It counts as toxicity, cell-based.
The nature of data set [21]: Cytotoxicity against human BEAS2B cells assessed as reduction in cell survival. It counts as toxicity, cell-based. To be noted: beas-2b.
Data set [22] has as its system Staphylococcus aureus. As to the kind of experiment: Antibacterial activity against methicillin-resistant Staphylococcus aureus. It counts as functional. The method in brief:
as §1

For data set [23], the system named is Enterococcus. The data set can be described thus: Antibacterial activity against vancomycin-resistant Enterococcus. Format: functional. The method, boiled down: as §1
Data set [24] has as its system Listeria monocytogenes. The data set can be described thus: Ratio of MIC for Listeria monocytogenes ATCC 19115 after and before 15 serial passages at 0.5 times MIC. It counts as functional. The method in brief:
as §2

Data set [25] concerns Staphylococcus aureus. The data set can be described thus: Ratio of MIC for methicillin-resistant Staphylococcus aureus after and before 15 serial passages at 0.5 times MIC. It counts as functional. The method, boiled down:
as §2

For data set [26], the system named is Enterococcus. The data set can be described thus: Ratio of MIC for vancomycin-resistant Enterococcus after and before 15 serial passages at 0.5 times MIC. Format: functional. The method, boiled down:
as §2

Data set [27] deals with Pseudomonas aeruginosa. The data set can be described thus: Ratio of MIC for Pseudomonas aeruginosa ATCC 27853 after and before 15 serial passages at 0.5 times MIC. Format: functional. The method in brief: as §2
In data set [28] the test system is Candida albicans. As to the kind of experiment: Ratio of MIC for Candida albicans ATCC 10231 after and before 13 serial passages at 0.5 times MIC. Format: functional.

For orientation: MIC means the lowest concentration that inhibits growth of the organism. High values mean a less susceptible organism, low ones a more susceptible organism. What is called IC50 is the concentration at which inhibition is half-maximal. Turning to `Cl.N=C(N)N/N=C/c1ccc(-c2ccc(/C=N/Nc3ccccc3Cl)cc2)cc1`, the minimum inhibitory concentration (MIC) was over 500 µM in [1]; 1 to 2 µM in data set [2]; over 500 µM in data set [3]; over 500 µM in [4]; over 500 µM in data set [5]; over 500 µM in data set [6]. The minimum inhibitory concentration (MIC) in data set [7] was over 500 µM; in data set [8], over 500 µM; in data set [9] it was 3.9 µM; in [10] it was 4.6 µM; in data set [11], 9.2 µM; in [12], 4.6 µM. Further, the MIC came out at 4.6 µM in data set [13], 4.6 µM in data set [14], 9.2 µM in data set [15] and 4.6 µM in data set [16]. Further, the result in data set [17], in [18] and in [19] was Active. Also, the figures for the IC50 in [20] and in data set [21] were 2.8 µg/mL and 2.3 µg/mL, respectively.

In the case of `Cl.N=C(N)N/N=C/c1ccc(-c2ccc(/C=N/Nc3ccc(Cl)cc3)cc2)cc1`, the MIC was over 500 µM in [1]; 3.9 µM in data set [2]; 7.8 µM in [22]; 3.9 µM in [23]; over 500 µM in data set [3]; over 500 µM in [4]. Moreover, the minimum inhibitory concentration (MIC) in [5] is over 500 µM; in data set [6], over 500 µM; in data set [7] it was over 500 µM; in data set [8], over 500 µM; in data set [9], 3.9 µM; in data set [10], 9.1 µM. Moreover, the MIC in data set [11] stood at 36.5 µM; in [12], 9.1 µM; in data set [13], 18.3 µM; in [14] it was 18.3 µM; in data set [15] it was 36.5 µM; in data set [16], 18.3 µM. Besides, the half-maximal inhibitory concentration (IC50) in [20] is 4.9 µg/mL; in data set [21], 6 µg/mL.

Turning to `Cl.N#Cc1ccc(N/N=C/c2ccc(-c3ccc(/C=N/NC(=N)N)cc3)cc2)cc1`, the minimum inhibitory concentration (MIC) in data set [1] was 31.3 µM; in data set [2], 7.8 µM; in [22], 15.6 µM; in data set [23] it was 2 to 3.9 µM; in data set [3] it was 15.6 to 31.3 µM; in data set [4], 500 µM. The MIC is 62.5 to 125 µM in [5]; 15.6 to 31.3 µM in data set [6]; 31.3 to 62.5 µM in [7]; 15.6 µM in [8]; 15.6 to 31.3 µM in [9]; 18.7 µM in [10]. The minimum inhibitory concentration (MIC) in data set [11] came to 37.3 µM; in data set [12] it was 37.3 µM; in data set [13], 37.3 µM; in data set [14], 37.3 µM; in data set [15], 74.9 µM; in data set [16], 37.3 µM. Besides, the figures for the IC50 in [20] and in data set [21] were 4.2 µg/mL and 1.9 µg/mL, respectively.

On to `Cl.Cl.N=C(N)N/N=C/c1ccc(-c2ccc(/C=N/NC(=N)N)cc2)cc1`, for which the MIC in data set [1] was over 500 µM; in [2] it was 1 µM; in [22], 3.9 µM; in [23], 2 µM; in [3], over 500 µM; in [4], over 500 µM. Also, the minimum inhibitory concentration (MIC) was over 500 µM in [5]; over 500 µM in [6]; over 500 µM in [7]; over 500 µM in data set [8]; over 500 µM in data set [9]; 19.7 µM in [10]. For the same compound, the MIC in [11] was 39.5 µM; in data set [12] it was over 79.2 µM; in [13] it was 19.7 µM; in data set [14], 39.5 µM; in data set [15] it was over 79.2 µM; in data set [16] it was over 79.2 µM. Moreover, the half-inhibitory concentration (IC50) in data set [20] turned out to be 6.6 µg/mL; in data set [21] it was 3 µg/mL.

For `C/C(=N\NC(=N)N)c1ccc(CCc2ccc(/C(C)=N/NC(=N)N)cc2)cc1.Cl.Cl`, the MIC in data set [1] was over 500 µM; in data set [2], 1 µM; in [22], 1 to 2 µM; in data set [23] it was 1 µM; in [3], over 500 µM; in data set [4] it was over 500 µM. The minimal inhibitory concentration (MIC) in [5] was over 500 µM; in data set [6], over 500 µM; in data set [7] it was over 500 µM; in data set [8], over 500 µM; in data set [9], 1 µM; in [10] it was 34.6 µM. Moreover, the minimal inhibitory concentration (MIC) in data set [11] is 34.6 µM; in data set [12] it was 69.3 µM; in data set [13], 8.6 µM; in [14], 17.3 µM; in [15] it was over 69.3 µM; in data set [16], 17.3 µM. Moreover, the “fold change (FC)” value in [24] is 8; in data set [25], 4 - 16; in [26], 16. For the same compound, the IC50 was found to be 2.9 µg/mL in data set [20] and 1.8 µg/mL in data set [21].

Consider `C/C(=N\NC(=N)N)c1ccc(-c2ccc(/C(C)=N/NC(=N)N)cc2)cc1.Cl.Cl`, for which the MIC in data set [1] was over 500 µM; in data set [2] it was over 500 µM; in data set [22] it was over 500 µM; in [23] it was over 500 µM; in data set [3], over 500 µM; in data set [4] it was 125 µM. For the same compound, the MIC in data set [5] was 62.5 µM; in data set [6], 15.6 µM; in data set [7] it was 2 µM; in data set [8], over 500 µM; in [9], over 500 µM; in data set [10], 18.4 µM. For the same compound, the MIC is over 73.9 µM in data set [11]; 9.2 µM in [12]; 4.7 µM in data set [13]; 4.7 to 9.2 µM in data set [14]; 4.7 µM in data set [15]; 9.2 µM in [16]. Also, the figures for the IC50 in data set [20] and in [21] were 6.3 µg/mL and 1.7 µg/mL, respectively.

As to `Cl.Cl.N=C(N)N/N=C/c1ccc(-c2cccc(/C=N/NC(=N)N)c2)cc1`, the MIC in data set [1] is over 500 µM; in data set [2] it was 1 µM; in [22], 3.9 µM; in [23], 3.9 µM; in data set [3] it was over 500 µM; in data set [4], over 500 µM. Also, the MIC in data set [5] was over 500 µM; in data set [6], over 500 µM; in data set [7] it was over 500 µM; in data set [8], over 500 µM; in [9], 1 µM; in data set [10], 9.9 µM. In addition, the MIC in data set [11], in [12], in data set [13], in data set [14], in data set [15] and in data set [16] was 9.9 µM each time. The half-maximal inhibitory concentration (IC50) in data set [20] stood at 13.9 µg/mL; in [21], 5.7 µg/mL.

As to `C/C(=N\NC(=N)N)c1ccc2c(c1)Cc1cc(/C(C)=N/NC(=N)N)ccc1-2.Cl.Cl`, the MIC in data set [1] was 7.8 µM; in data set [2], under 0.5 µM; in data set [22], 1 to 2 µM; in [3], 500 µM; in [4] it was 500 µM; in data set [5], 500 µM. The minimum inhibitory concentration (MIC) was 31.3 to 62.5 µM in [6]; 1 to 2 µM in [7]; 3.9 µM in data set [8]; 2.3 µM in data set [10]; 4.6 µM in data set [11]; 2.3 µM in data set [12]. Moreover, the MIC in data set [13] was 2.3 µM; in data set [14] it was 2.3 to 4.6 µM; in data set [15] it was 2.3 µM; in data set [16] it was 4.6 µM. Moreover, the “fold change (FC)” value in [24] came out at 1; in data set [25] it was 1; in [26], 1; in data set [27], 1; in data set [28], 2. The result in data set [19] was Active. Besides, the IC50 worked out at 2.5 µg/mL in data set [20] and 1.8 µg/mL in data set [21].
